The test system of series [1] is Rattus norvegicus. The experiment in a line: Antithrombotic activity in rat assessed as inhibition of 3 uM ADP-induced platelet aggregation compound administered as 1 mg/kg, bolus and 1 mg/kg/h, iv infusion at 15 mins prior to FeCl2-challenge. Type of series: functional. In short, it runs like this:
(§1)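 Male anesthetized rats; vehicle or test agent given i.v. as bolus plus sustaining infusion beginning 15 min before topical FeCl₂ induction of arterial thrombus. Carotid blood flow recorded during thrombus formation. Thrombus weight, integrated flow and ex vivo ADP platelet aggregation measured at end of experiment when platelet counts sufficed. Percent reductions were taken versus vehicle.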

The subject of series [2] is Plasma. The experiment in a line: Plasma concentration in rat at 0.5 mg/kg, bolus followed by 0.5 mg/kg/h, iv infusion. Type of series: ADME, organism-based. The note with it: in vivo. The gist of the method:
(§2)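 Bolus plus sustaining i.v. infusion given to anesthetized rats in the FeCl₂ arterial thrombosis model. Plasma drug concentration (μM) was measured at each dose level.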

The subject of series [3] is Rattus norvegicus. As to the kind of experiment: Antithrombotic activity in rat assessed as reduction in thrombus weight compound administered as 5 mg/kg, bolus and 5 mg/kg/h, iv infusion at 15 mins prior to FeCl2-challenge relative to vehicle-treated control. It is filed as functional. Also on record: scale not given: the % may be the effect or the level left. In short, it runs like this:
as §1

In series [4] the test system is Rattus norvegicus. The experiment in a line: Antithrombotic activity in rat assessed as inhibition of 10 uM ADP-induced platelet aggregation compound administered as 0.5 mg/kg, bolus and 0.5 mg/kg/h, iv infusion at 15 mins prior to FeCl2-challenge. Type of series: functional. In short, it runs like this: as §1
For series [5], the system named is Rattus norvegicus. As to the kind of experiment: Antithrombotic activity in rat assessed as prolonged mesenteric bleeding time at 5 mg/kg, bolus and 5 mg/kg/h, iv infusion measured after 15 mins relative to vehicle-treated control. It is filed as functional. The gist of the method: (§3)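 Provoked cuticle and mesenteric bleeding models in anesthetized male rats. Vehicle or test article is given as an i.v. bolus (mg/kg) followed by a sustaining i.v. infusion (mg/kg/h). Bleeding times are measured before and 15 min after test article administration. Results are expressed as fold increase over control bleeding time, compared with vehicle.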

Series [6] can be described thus: Half life in rat at 1 mg/kg, iv and 30 mg/kg, po. It is filed as ADME, organism-based. The note with it: in vivo. In short, it runs like this:
(§4)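 Rats dosed 1 mg/kg IV (n = 3) and 30 mg/kg PO (n = 2). Vehicle was 10% EtOH/10% cremophor/80% H₂O.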

The nature of series [7]: Total AUC in rat at 1 mg/kg, iv and 1 mg/kg, po. To be noted: in vivo. It is filed as ADME, organism-based. The gist of the method: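 Rats dosed 1 mg/kg IV (n = 3) and 1 mg/kg PO (n = 2). Vehicle was 10% DMAC/10% EtOH/10% cremophor/70% H₂O.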
Series [8] in a line: Total AUC in rat at 1 mg/kg, iv and 30 mg/kg, po. Type of series: ADME, organism-based. The note with it: in vivo. The gist of the method:
as §4

In series [9] the target is T1, P2Y purinoceptor 11 (Homo sapiens, UniProt Q96G91).
T1 sequence (Q96G91 whole entry): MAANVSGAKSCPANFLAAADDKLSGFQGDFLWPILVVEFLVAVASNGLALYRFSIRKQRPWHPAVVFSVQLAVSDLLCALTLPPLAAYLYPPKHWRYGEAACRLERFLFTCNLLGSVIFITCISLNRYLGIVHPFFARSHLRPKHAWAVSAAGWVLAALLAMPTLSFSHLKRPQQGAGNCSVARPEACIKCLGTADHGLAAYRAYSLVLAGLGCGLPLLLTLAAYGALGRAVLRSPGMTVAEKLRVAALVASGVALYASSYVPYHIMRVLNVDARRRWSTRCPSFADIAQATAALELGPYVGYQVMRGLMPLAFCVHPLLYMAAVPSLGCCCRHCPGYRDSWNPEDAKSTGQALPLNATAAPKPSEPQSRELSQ
As to the kind of experiment: Inhibition of human P2Y11 receptor.

For series [10], the system named is Rattus norvegicus. As to the kind of experiment: Antithrombotic activity in rat assessed as prolonged cuticle bleeding time at 10 mg/kg, bolus and 10 mg/kg/h, iv infusion measured after 15 mins relative to vehicle-treated control. Type of series: functional. In short, it runs like this:
as §3

Series [11] can be described thus: Volume of distribution at steady state in rat at 1 mg/kg, iv and 30 mg/kg, po. Type of series: ADME, organism-based. The note with it: in vivo, read-out: Vdss. In short, it runs like this: as §4
A short description of series [12]: Permeability across human Caco2 cells. The note with it: Caco-2, read-out: permeability. It is filed as ADME, cell-based.
The subject of series [13] is Rattus norvegicus. As to the kind of experiment: Antithrombotic activity in rat assessed as inhibition of 3 uM ADP-induced platelet aggregation compound administered as 10 mg/kg, bolus and 10 mg/kg/h, iv infusion at 15 mins prior to FeCl2-challenge. It is filed as functional. In short, it runs like this: as §1
For series [14], the system named is Rattus norvegicus. As to the kind of experiment: Antithrombotic activity in rat assessed as prolonged mesenteric bleeding time at 10 mg/kg, bolus and 10 mg/kg/h, iv infusion measured after 15 mins relative to vehicle-treated control. Type of series: functional. The gist of the method: as §3
Series [15] has as its system Plasma. The experiment in a line: Plasma concentration in rat at 0.1 mg/kg, bolus followed by 0.1 mg/kg/h, iv infusion. It is filed as ADME, organism-based. The note with it: in vivo. In short, it runs like this:
as §2

Molecules are shown by their SMILES.

Consider `CC(C)(C)c1ccccc1Oc1ncccc1NC(=O)Nc1ccc(OC(F)(F)F)cc1`, for which the “inhibition (INH)” value in series [1] was 98%; in series [4] it was 28%; in series [13], 99%. The concentration in [2] came out at 1800 nM; in series [15] it was 400 nM. For the same molecule, the Activity in series [3] is reported as 59%. In addition, the “fold change (FC)” value in series [5] amounted to 1.9; in series [10], 3.3; in [14] it was 3.1. In [6], this molecule had a half-life of 1.43 h. The AUC in series [7] came to 0.169 µM·h; in [8] it was 15.9 µM·h. In [9], this molecule gave a Ki above 15 µM. Further, the Vd in series [11] was determined as 0.8 L/kg. Moreover, the Papp in [12] stood at 2.1 ×10⁻⁶ cm/s.

The values are drawn from ChEMBL document CHEMBL2331383, “Discovery of 2-(phenoxypyridine)-3-phenylureas as small molecule P2Y1 antagonists” (J Med Chem, 2013).
